Measured values reported in ChEMBL document CHEMBL1275408, “A chemical genomic screen in Saccharomyces cerevisiae reveals a role for diphthamidation of translation elongation factor 2 in inhibition of protein synthesis by sordarin” (2008).
Active and inactive are the calls of the source. The rule behind the calls is not given here.

What was measured:
Saccharomyces cerevisiae [1] = assay: Antifungal activity against Saccharomyces cerevisiae BY4741 harboring COX11 YPL132W mutant gene by spectrophotometry; type: functional
How it was run: (§1)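 Screen of BY4741 KanMX4 deletion strains pre-grown 3 days at 28°C in YPD with G418 (150 mg/liter), then pinned into liquid SC containing GM193663. The sensitivity screen used 2 ng/ml; the resistance screen used 62.5 ng/ml, with validation at 62.5, 125 and 500 ng/ml. OD595 was read every 24 h over 5 days at 28°C. Growth was scored relative to wild type and to drug-free controls. Retests were at least in duplicate.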

Saccharomyces cerevisiae [2] = assay: Antifungal activity against Saccharomyces cerevisiae BY4741 harboring MRPL36 YBR122C mutant gene by spectrophotometry; type: functional
How it was run: (§2)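 Haploid MATa BY4741 KanMX4 deletion strains pinned from frozen stocks into YPD + G418 (150 mg/liter), grown 3 days at 28°C to confluence, then pin-replicated into SC liquid with no drug or sordarin derivative GM193663 (2 ng/ml sensitivity; 62.5 ng/ml resistance). 28°C, OD595 read every 24 h for 5 days; growth scored relative to wild type on same plate and to untreated mutant.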

Saccharomyces cerevisiae [3] = assay: Antifungal activity against Saccharomyces cerevisiae BY4741 harboring YLR143W mutation in unknown gene by spectrophotometry; type: functional
How it was run: (§3)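 Deletion strains from the nonessential haploid MATa BY4741 collection (KanMX4 replacement) were grown in YPD with G418 at 28°C for 3 days, then pinned into liquid SC with or without sordarin derivative GM193663 (2 ng/ml for sensitivity, 62.5 ng/ml for resistance). Cultures were kept at 28°C and read at OD595 every 24 h for 5 days. Growth was scored against wild type on the same plate and against the drug-free control. Hits were retested at least in duplicate.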

Saccharomyces cerevisiae [4] = assay: Antifungal activity against Saccharomyces cerevisiae BY4741 harboring MHP1 YJL042W mutant gene by spectrophotometry; type: functional; how it was run: as §1
Saccharomyces cerevisiae [5] = assay: Antifungal activity against Saccharomyces cerevisiae BY4741 harboring SBE2 YDR351W mutant gene by spectrophotometry; type: functional; how it was run: as §2
Saccharomyces cerevisiae [6] = assay: Antifungal activity against Saccharomyces cerevisiae BY4741 harboring PRR2 YDL214C mutant gene by spectrophotometry; type: functional; how it was run: as §2
Saccharomyces cerevisiae [7] = assay: Antifungal activity against Saccharomyces cerevisiae BY4741 harboring PUF3 YLL013C mutant gene by spectrophotometry; type: functional; how it was run: as §2
Saccharomyces cerevisiae [8] = assay: Antifungal activity against Saccharomyces cerevisiae BY4741 harboring YDR020C mutation in unknown gene by spectrophotometry; type: functional; how it was run: as §2
Saccharomyces cerevisiae [9] = assay: Antifungal activity against Saccharomyces cerevisiae BY4741 harboring SHU2 YDR078C mutant gene by spectrophotometry; type: functional; how it was run: as §2
Saccharomyces cerevisiae [10] = assay: Antifungal activity against Saccharomyces cerevisiae BY4741 harboring RPS4A YJR145C mutant gene by spectrophotometry; type: functional; how it was run: as §2
Saccharomyces cerevisiae [11] = assay: Antifungal activity against Saccharomyces cerevisiae BY4741 harboring LDB17 YDL146W mutant gene by spectrophotometry; type: functional; how it was run: as §1
Saccharomyces cerevisiae [12] = assay: Antifungal activity against Saccharomyces cerevisiae BY4741 harboring MRPL37 YBR268W mutant gene by spectrophotometry; type: functional; how it was run: as §2
Saccharomyces cerevisiae [13] = assay: Antifungal activity against Saccharomyces cerevisiae BY4741 harboring deletion mutation in dph5 gene at 300 to 500 ng/ml after 24 hrs by liquid growth assay; type: functional
Saccharomyces cerevisiae [14] = assay: Antifungal activity against Saccharomyces cerevisiae BY4741 harboring COQ1 YBR003W mutant gene by spectrophotometry; type: functional; how it was run: as §1
Saccharomyces cerevisiae [15] = assay: Antifungal activity against Saccharomyces cerevisiae BY4741 harboring CNM67 YNL225C mutant gene assessed as reduction in fungal growth at 2 ng/ml by spectrophotometry; type: functional, organism-based
How it was run: (§4)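 Haploid BY4741 KanMX4 deletion strains pre-grown in YPD with G418 (150 mg/liter) for 3 days at 28°C. They were then pin-replicated into liquid SC with sordarin derivative GM193663 at 2 ng/ml, or without drug. Plates were incubated at 28°C and OD595 read every 24 h for 5 days. Growth was scored against wild type on the same plate and against the drug-free mutant. Hits were retested at least in duplicate.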

Saccharomyces cerevisiae [16] = assay: Antifungal activity against Saccharomyces cerevisiae BY4741 harboring YDL063C mutation in unknown gene by spectrophotometry; type: functional; how it was run: as §2
Saccharomyces cerevisiae [17] = assay: Antifungal activity against Saccharomyces cerevisiae BY4741 harboring YER087W mutation in unknown gene by spectrophotometry; type: functional; how it was run: as §3
Saccharomyces cerevisiae [18] = assay: Antifungal activity against Saccharomyces cerevisiae BY4741 harboring SEM1 YDR363W-A mutant gene by spectrophotometry; type: functional; how it was run: as §2
Saccharomyces cerevisiae [19] = assay: Antifungal activity against Saccharomyces cerevisiae BY4741 harboring ATP12 YJL180C mutant gene assessed as reduction in fungal growth at 2 ng/ml by spectrophotometry; type: functional, organism-based; how it was run: as §4
Saccharomyces cerevisiae [20] = assay: Antifungal activity against Saccharomyces cerevisiae BY4741 harboring MIP1 YOR330C mutant gene by spectrophotometry; type: functional; how it was run: as §1
Saccharomyces cerevisiae [21] = assay: Antifungal activity against Saccharomyces cerevisiae BY4741 harboring YBR099C mutation by spectrophotometry; type: functional; how it was run: as §2
Saccharomyces cerevisiae [22] = assay: Antifungal activity against Saccharomyces cerevisiae BY4741 harboring UBX3 YDL091C mutant gene by spectrophotometry; type: functional; how it was run: as §2
Saccharomyces cerevisiae [23] = assay: Antifungal activity against Saccharomyces cerevisiae BY4741 harboring YHL041W mutation in unknown gene by spectrophotometry; type: functional; how it was run: as §3
Saccharomyces cerevisiae [24] = assay: Antifungal activity against Saccharomyces cerevisiae BY4741 harboring FYV1 YDR024W mutant gene by spectrophotometry; type: functional; how it was run: as §1
Saccharomyces cerevisiae [25] = assay: Antifungal activity against Saccharomyces cerevisiae BY4741 harboring FMP35 YIL157C mutant gene by spectrophotometry; type: functional; how it was run: as §1
Saccharomyces cerevisiae [26] = assay: Antifungal activity against Saccharomyces cerevisiae BY4741 harboring YCL042W mutation by spectrophotometry; type: functional; how it was run: as §2
Saccharomyces cerevisiae [27] = assay: Antifungal activity against Saccharomyces cerevisiae BY4741 harboring deletion mutation in dph2 gene at 300 to 500 ng/ml after 24 hrs by liquid growth assay; type: functional
Saccharomyces cerevisiae [28] = assay: Antifungal activity against Saccharomyces cerevisiae BY4741 harboring RPS11A YDR025W mutant gene by spectrophotometry; type: functional; how it was run: as §2
Saccharomyces cerevisiae [29] = assay: Antifungal activity against Saccharomyces cerevisiae BY4741 harboring YDR008C mutation by spectrophotometry; type: functional; how it was run: as §2
Saccharomyces cerevisiae [30] = assay: Antifungal activity against Saccharomyces cerevisiae BY4741 harboring YDL062W mutation in unknown gene by spectrophotometry; type: functional; how it was run: as §2
Saccharomyces cerevisiae [31] = assay: Antifungal activity against Saccharomyces cerevisiae BY4741 harboring SUR2 YDR297W mutant gene by spectrophotometry; type: functional; how it was run: as §2
Saccharomyces cerevisiae [32] = assay: Antifungal activity against Saccharomyces cerevisiae BY4741 harboring deletion mutation in dph3 gene at 300 to 500 ng/ml after 24 hrs by liquid growth assay; type: functional
Saccharomyces cerevisiae [33] = assay: Antifungal activity against Saccharomyces cerevisiae BY4741 harboring deletion mutation in dph2 gene at 100 ng/ml by plate assay; type: functional, organism-based
How it was run: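 Spot test on solid SC glucose plates with or without 100 ng/ml sordarin. Drops of 10^5 cells plus 10-fold serial dilutions of each dph deletion strain were spotted alongside the parental strain. Plates were incubated at 28°C for 6 days and imaged every 24 h.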

Saccharomyces cerevisiae [34] = assay: Antifungal activity against Saccharomyces cerevisiae BY4741 harboring QRI5 YLR204W mutant gene by spectrophotometry; type: functional; how it was run: as §2
Saccharomyces cerevisiae [35] = assay: Antifungal activity against Saccharomyces cerevisiae BY4741 harboring MRH1 YDR033W mutant gene by spectrophotometry; type: functional; how it was run: as §1
Saccharomyces cerevisiae [36] = assay: Antifungal activity against Saccharomyces cerevisiae BY4741 harboring RAD28 YDR030C mutant gene by spectrophotometry; type: functional; how it was run: as §2

CO[C@H]1[C@@H](O)[C@H](O)[C@H](OC[C@@]23C[C@@H]4[C@H](C)CC[C@H]4[C@@]4(C=O)CC2C=C(C(C)C)[C@@]34C(=O)O)O[C@@H]1C [SORDARIN]
MIC (Saccharomyces cerevisiae [1]): > 0.125 µg/mL | MIC (Saccharomyces cerevisiae [2]): > 0.5 µg/mL | MIC (Saccharomyces cerevisiae [3]): > 0.5 µg/mL | MIC (Saccharomyces cerevisiae [4]): > 0.125 µg/mL | MIC (Saccharomyces cerevisiae [5]): > 0.5 µg/mL | MIC (Saccharomyces cerevisiae [6]): > 0.5 µg/mL | MIC (Saccharomyces cerevisiae [7]): > 0.5 µg/mL | MIC (Saccharomyces cerevisiae [8]): > 0.5 µg/mL | MIC (Saccharomyces cerevisiae [9]): > 0.5 µg/mL | MIC (Saccharomyces cerevisiae [10]): > 0.0625 µg/mL | MIC (Saccharomyces cerevisiae [11]): > 0.125 µg/mL | MIC (Saccharomyces cerevisiae [12]): > 0.5 µg/mL | Activity (Saccharomyces cerevisiae [13]): 50% | MIC (Saccharomyces cerevisiae [14]): > 0.5 µg/mL | Activity (Saccharomyces cerevisiae [15]): Active | MIC (Saccharomyces cerevisiae [16]): > 0.125 µg/mL | MIC (Saccharomyces cerevisiae [17]): > 0.5 µg/mL | MIC (Saccharomyces cerevisiae [18]): > 0.125 µg/mL | Activity (Saccharomyces cerevisiae [19]): Active | MIC (Saccharomyces cerevisiae [20]): > 0.5 µg/mL | MIC (Saccharomyces cerevisiae [21]): > 0.5 µg/mL | MIC (Saccharomyces cerevisiae [22]): > 0.5 µg/mL | MIC (Saccharomyces cerevisiae [23]): > 0.5 µg/mL | MIC (Saccharomyces cerevisiae [24]): > 0.5 µg/mL | MIC (Saccharomyces cerevisiae [25]): > 0.5 µg/mL | MIC (Saccharomyces cerevisiae [26]): > 0.125 µg/mL | Activity (Saccharomyces cerevisiae [27]): 50% | MIC (Saccharomyces cerevisiae [28]): > 0.0625 µg/mL | MIC (Saccharomyces cerevisiae [29]): > 0.5 µg/mL | MIC (Saccharomyces cerevisiae [30]): > 0.125 µg/mL | MIC (Saccharomyces cerevisiae [31]): > 0.0625 µg/mL | Activity (Saccharomyces cerevisiae [32]): 50% | MIC (Saccharomyces cerevisiae [33]): inactive | MIC (Saccharomyces cerevisiae [34]): > 0.125 µg/mL | MIC (Saccharomyces cerevisiae [35]): > 0.125 µg/mL | MIC (Saccharomyces cerevisiae [36]): > 0.5 µg/mL
